ChEMBL document CHEMBL1142429, “Identification of ACE pharmacophore in the phosphonopeptide metabolite K-26” (Bioorg Med Chem Lett, 2008)

Test: Inhibition of ACE
Outline: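 Enzyme source: rabbit lung acetone powder, extracted by soaking in 100 mM borate buffer, then ultracentrifuged. Extract preincubated 5 min with a range of inhibitor concentrations. Reaction started with a 1 mM solution of chromogenic substrate FAPGG. Initial hydrolysis rate followed continuously as absorbance change at 340 nm over time. IC50 from triplicate measurements fitted to a sigmoidal dose-response curve. Captopril run in parallel as benchmark.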

| Compound | IC50 |
| --- | --- |
| CC[C@@H](C)[C@H](N)C(=O)N[C@@H](Cc1ccc(O)cc1)C(=O)N[C@@H](Cc1ccc(O)cc1)C(=O)O | 236 µM |
| CC[C@@H](C)[C@H](N)C(=O)N[C@@H](Cc1ccc(O)cc1)C(=O)N[C@@H](Cc1ccc(O)cc1)P(=O)(O)O | 0.234 µM |
| CCOP(=O)(OCC)[C@H](Cc1ccc(O)cc1)NC(=O)[C@H](Cc1ccc(O)cc1)NC(=O)[C@@H](NC(C)=O)[C@H](C)CC | 383 µM |
| CC[C@@H](C)[C@H](N)C(=O)N[C@@H](Cc1ccc(O)cc1)C(=O)N[C@H](Cc1ccc(O)cc1)P(=O)(O)O | 54.6 µM |
| C[C@H](CS)C(=O)N1CCC[C@H]1C(=O)O [CAPTOPRIL] | 0.0077 µM |

Continued, values first:

| IC50 | Compound |
| --- | --- |
| > 1000 µM | CC[C@@H](C)[C@H](N)C(=O)N[C@@H](Cc1ccc(O)cc1)C(=O)N[C@H](Cc1ccc(O)cc1)C(=O)O |
| 21 µM | CC[C@@H](C)[C@H](NC(C)=O)C(=O)N[C@@H](Cc1ccc(O)cc1)C(=O)N[C@@H](Cc1ccc(O)cc1)C(=O)O |
| 2000 µM | CC[C@@H](C)[C@H](NC(C)=O)C(=O)N[C@@H](Cc1ccc(O)cc1)C(=O)N[C@H](Cc1ccc(O)cc1)C(=O)O |
| 0.139 µM | CC[C@@H](C)[C@H](NC(C)=O)C(=O)N[C@@H](Cc1ccc(O)cc1)C(=O)N[C@H](Cc1ccc(O)cc1)P(=O)(O)O |
| 0.0144 µM | CC[C@@H](C)[C@H](NC(C)=O)C(=O)N[C@@H](Cc1ccc(O)cc1)C(=O)N[C@@H](Cc1ccc(O)cc1)P(=O)(O)O |
